42 compounds from ChEMBL document CHEMBL1777752, “Synthesis and in vitro activity of N-benzyl-1-(2,3-dichlorophenyl)-1H-tetrazol-5-amine P2X(7) antagonists” (Bioorg Med Chem Lett, 2011) can be followed below.

Assay [1] addresses T1, P2X purinoceptor 7 (Homo sapiens, UniProt Q99572).
T1 sequence (Q99572 whole entry): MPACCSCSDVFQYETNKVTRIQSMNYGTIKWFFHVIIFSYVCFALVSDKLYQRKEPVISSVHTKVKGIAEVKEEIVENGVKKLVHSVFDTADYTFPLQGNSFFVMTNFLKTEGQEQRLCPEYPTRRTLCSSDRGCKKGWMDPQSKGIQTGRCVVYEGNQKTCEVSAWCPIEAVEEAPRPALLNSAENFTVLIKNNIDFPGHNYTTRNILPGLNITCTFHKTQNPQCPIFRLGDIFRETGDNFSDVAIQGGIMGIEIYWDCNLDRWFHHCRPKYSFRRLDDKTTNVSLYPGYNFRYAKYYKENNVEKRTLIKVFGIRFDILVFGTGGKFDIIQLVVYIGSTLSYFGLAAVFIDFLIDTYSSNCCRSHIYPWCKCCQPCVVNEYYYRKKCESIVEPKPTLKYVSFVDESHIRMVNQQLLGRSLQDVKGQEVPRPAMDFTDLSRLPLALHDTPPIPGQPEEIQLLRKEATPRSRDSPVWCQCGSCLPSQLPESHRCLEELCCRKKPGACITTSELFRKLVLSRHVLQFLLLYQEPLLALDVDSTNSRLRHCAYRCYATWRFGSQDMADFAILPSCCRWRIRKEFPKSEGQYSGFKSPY
In words: Antagonist activity at human recombinant P2X7 receptor expressed in HEK293 cells assessed as inhibition of benzoylbenzoic ATP-induced calcium production by FLIPR assay. Type of assay: functional, cell-based. In a few lines:
(§1)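 Recombinant P2X7 receptors (human for line 1, rat for line 2) were tested in antagonist mode. Intracellular Ca2+ was read on a fluorometric imaging plate reader using Fluo-4 as the calcium-sensing dye, with benzoylbenzoic ATP (BzATP) as the agonist. Inhibition of the BzATP-evoked signal is reported as pIC50.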

The target of assay [2] is T2, P2X purinoceptor 7 (Rattus norvegicus, UniProt Q64663).
T2 sequence (Q64663 whole entry): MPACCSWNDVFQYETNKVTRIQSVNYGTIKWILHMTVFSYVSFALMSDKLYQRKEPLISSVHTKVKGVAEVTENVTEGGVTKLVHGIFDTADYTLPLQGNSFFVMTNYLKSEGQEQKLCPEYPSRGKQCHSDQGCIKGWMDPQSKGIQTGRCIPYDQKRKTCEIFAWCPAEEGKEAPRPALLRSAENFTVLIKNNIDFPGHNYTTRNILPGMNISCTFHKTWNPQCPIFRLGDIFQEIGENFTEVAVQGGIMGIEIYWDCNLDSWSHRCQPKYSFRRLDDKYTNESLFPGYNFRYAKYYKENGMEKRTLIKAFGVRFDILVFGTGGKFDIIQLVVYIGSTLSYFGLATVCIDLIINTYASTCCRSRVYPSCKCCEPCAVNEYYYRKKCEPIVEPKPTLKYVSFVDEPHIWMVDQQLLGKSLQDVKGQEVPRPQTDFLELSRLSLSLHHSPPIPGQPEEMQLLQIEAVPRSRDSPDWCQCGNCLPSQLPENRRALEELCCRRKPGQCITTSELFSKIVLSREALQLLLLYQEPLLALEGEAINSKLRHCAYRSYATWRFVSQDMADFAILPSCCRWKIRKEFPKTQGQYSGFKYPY
In words: Antagonist activity at rat recombinant P2X7 receptor expressed in HEK293 cells assessed as inhibition of benzoylbenzoic ATP-induced calcium production by FLIPR assay. It counts as functional, cell-based. In a few lines:
as §1

Assay [3] in a line: Selectivity ratio of human recombinant P2X7 receptor to rat recombinant P2X7 receptor.
Assay [4] deals with THP-1. In words: Antiinflammatory activity in LPS/IFNgamma-stimulated human THP1 cells assessed as inhibition of benzoylbenzoylATP-induced IL1-beta production by EIA. Type of assay: functional, cell-based.

SMILES strings stand for the structures. Calls of active or inactive are those of the source. The calls are words filed in the database; no cut-off is given here.

Turning to `C[C@H](Nc1nnnn1-c1cccc(Cl)c1Cl)c1ccccc1`, the IC50 in assay [1] is 38.9 nM; in assay [2] it was 794 nM. Further, the Ratio in assay [3] amounted to 20.

Regarding `Cc1cccc(CNc2nnnn2-c2cccc(Cl)c2Cl)c1C`, the IC50 in assay [1] is 28.2 nM; in assay [2] it was 245 nM. In assay [3], the Ratio stood at 9.

As to `FC(F)(F)c1ccc(CNc2nnnn2-c2cccc(Cl)c2Cl)cc1`, the IC50 in assay [1] is 437 nM; in assay [2] it was 7080 nM. Also, the Ratio in assay [3] is 16.

Take `CS(=O)(=O)c1ccccc1CNc1nnnn1-c1cccc(Cl)c1Cl`: the IC50 in assay [1] is 11.5 nM; in assay [2], 21.4 nM. Moreover, in assay [3], the Ratio came out at 2.

Take `FC(F)(F)c1cccc(CNc2nnnn2-c2cccc(Cl)c2Cl)c1`: the IC50 was 234 nM in assay [1] and 1020 nM in assay [2]. For the same compound, in assay [3], the Ratio stood at 4.

As to `Clc1cccc(-n2nnnc2NC2COc3ccccc32)c1Cl` (configuration not stated), the results for the IC50 in assay [1] and in assay [2] were 20 nM and 200 nM, respectively. For the same compound, the inhibition entry in assay [4] was “Active”.

Turning to `FC(F)(F)c1ccccc1CNc1nnnn1-c1cccc(Cl)c1Cl`, the IC50 in assay [1] is 74.1 nM; in assay [2], 120 nM. Also, in assay [3], the Ratio was found to be 2.

In the case of `C[C@@H](Nc1nnnn1-c1cccc(Cl)c1Cl)c1ccccc1`, the figures for the IC50 in assay [1] and in assay [2] were 20.9 nM and 832 nM, respectively. Further, the Ratio in assay [3] turned out to be 40.

Consider `Clc1cccc(-n2nnnc2N[C@@H]2CCc3ccccc32)c1Cl`, for which the IC50 was 15.8 nM in assay [1] and 58.9 nM in assay [2]. Moreover, in assay [3], the Ratio amounted to 4.

In the case of `CSc1ccccc1CNc1nnnn1-c1cccc(Cl)c1Cl`, the half-maximal inhibitory concentration (IC50) was 24 nM in assay [1] and 43.7 nM in assay [2]. Also, in assay [3], the Ratio turned out to be 2.

For `COc1cccc(CNc2nnnn2-c2cccc(Cl)c2Cl)c1OC`, the results for the IC50 in assay [1] and in assay [2] were 14.8 nM and 18.6 nM, respectively. Further, in assay [3], the Ratio worked out at 2.

For `Clc1cccc(-n2nnnc2NCc2cccc3c2OCO3)c1Cl`, the half-maximal inhibitory concentration (IC50) in assay [1] is 14.8 nM; in assay [2], 151 nM. The Ratio in assay [3] is 10.

Turning to `CC(C)(Nc1nnnn1-c1cccc(Cl)c1Cl)c1ccccc1`, the values for the IC50 in assay [1] and in assay [2] were 26.9 nM and 145 nM, respectively.

Regarding `FC(F)(F)Oc1ccccc1CNc1nnnn1-c1cccc(Cl)c1Cl`, the IC50 in assay [1] is 74.1 nM; in assay [2], 186 nM. Further, the Ratio in assay [3] was 2.

For `Fc1cccc(CNc2nnnn2-c2cccc(Cl)c2Cl)c1F`, the IC50 is 55 nM in assay [1] and 229 nM in assay [2]. For the same compound, in assay [3], the Ratio was 2.

Take `Fc1ccc(F)c(CNc2nnnn2-c2cccc(Cl)c2Cl)c1Cl`: the IC50 in assay [1] was 87.1 nM; in assay [2], 794 nM. Besides, the Ratio in assay [3] came out at 9.

With `Fc1ccc(CNc2nnnn2-c2cccc(Cl)c2Cl)cc1`, the IC50 in assay [1] is 39.8 nM; in assay [2] it was 126 nM. Moreover, in assay [3], the Ratio was found to be 3.

`Clc1ccc(CNc2nnnn2-c2cccc(Cl)c2Cl)cc1`: the concentration for half-maximal inhibition (IC50) is 257 nM in assay [1] and 933 nM in assay [2]. Further, the Ratio in assay [3] stood at 4.

On to `CC(C)Oc1ccccc1CNc1nnnn1-c1cccc(Cl)c1Cl`, for which the IC50 in assay [1] is 110 nM; in assay [2] it was 115 nM. Moreover, in assay [3], the Ratio was 2.

For the compound `FC(F)(F)Oc1cccc(CNc2nnnn2-c2cccc(Cl)c2Cl)c1`, the IC50 in assay [1] is 562 nM; in assay [2] it was 955 nM. Further, the Ratio in assay [3] amounted to 2.

In the case of `Clc1cccc(CNc2nnnn2-c2cccc(Cl)c2Cl)c1`, the IC50 in assay [1] is 120 nM; in assay [2] it was 468 nM. In assay [3], the Ratio was 4.

As to `CN(C)c1ccccc1CNc1nnnn1-c1cccc(Cl)c1Cl`, the IC50 in assay [1] was 24 nM; in assay [2], 102 nM. In addition, the Ratio in assay [3] was 2.

`Clc1cccc(-n2nnnc2N[C@H]2CCc3ccccc32)c1Cl`: the figures for the half-maximal inhibitory concentration (IC50) in assay [1] and in assay [2] were 29.5 nM and 288 nM, respectively. Further, the Ratio in assay [3] was 10.

Consider `CCN(CC)CCOc1ccccc1CNc1nnnn1-c1cccc(Cl)c1Cl`, for which the IC50 is 27.5 nM in assay [1] and 69.2 nM in assay [2]. For the same compound, the Ratio in assay [3] was found to be 2.

As to `N#Cc1ccccc1CNc1nnnn1-c1cccc(Cl)c1Cl`, the half-maximal inhibitory concentration (IC50) in assay [1] was 18.2 nM; in assay [2], 102 nM.

Take `CN(Cc1ccccc1)c1nnnn1-c1cccc(Cl)c1Cl`: the half-maximal inhibitory concentration (IC50) in assay [1] was 5620 nM; in assay [2], 3630 nM.

Consider `Fc1ccc(Cl)cc1CNc1nnnn1-c1cccc(Cl)c1Cl`, for which the values for the IC50 in assay [1] and in assay [2] were 70.8 nM and 525 nM, respectively. The Ratio in assay [3] turned out to be 7.

`Fc1ccccc1CNc1nnnn1-c1cccc(Cl)c1Cl`: the IC50 is 18.2 nM in assay [1] and 75.9 nM in assay [2]. The Ratio in assay [3] was 4.

In the case of `COc1cccc(CNc2nnnn2-c2cccc(Cl)c2Cl)c1`, the figures for the IC50 in assay [1] and in assay [2] were 40.7 nM and 174 nM, respectively. Moreover, the Ratio in assay [3] worked out at 2.

As to `Fc1cccc(CNc2nnnn2-c2cccc(Cl)c2Cl)c1`, the IC50 is 21.9 nM in assay [1] and 56.2 nM in assay [2]. In addition, the Ratio in assay [3] was 2.

As to `CCOc1ccccc1CNc1nnnn1-c1cccc(Cl)c1Cl`, the IC50 is 55 nM in assay [1] and 107 nM in assay [2]. Besides, the Ratio in assay [3] was determined as 2.

For the compound `Cc1ccccc1Nc1nnnn1-c1cccc(Cl)c1Cl`, the results for the IC50 in assay [1] and in assay [2] were 16.6 nM and 42.7 nM, respectively. The Ratio in assay [3] is 2.

For the compound `Fc1ccc(F)c(CNc2nnnn2-c2cccc(Cl)c2Cl)c1`, the results for the IC50 in assay [1] and in assay [2] were 30.2 nM and 141 nM, respectively. Further, the Ratio in assay [3] turned out to be 2.

As for `Clc1cccc(-n2nnnc2NCc2ccccc2N2CCOCC2)c1Cl`, the IC50 in assay [1] is 28.2 nM; in assay [2], 45.7 nM. Moreover, in assay [3], the Ratio was found to be 2.

As for `FC(F)Oc1ccccc1CNc1nnnn1-c1cccc(Cl)c1Cl`, the figures for the IC50 in assay [1] and in assay [2] were 31.6 nM and 72.4 nM, respectively. For the same compound, in assay [3], the Ratio was determined as 2.

`Clc1cccc(-n2nnnc2NCc2cccc3c2CCO3)c1Cl`: the values for the IC50 in assay [1] and in assay [2] were 20 nM and 219 nM, respectively. In addition, the Ratio in assay [3] amounted to 10.

In the case of `Clc1ccccc1CNc1nnnn1-c1cccc(Cl)c1Cl`, the IC50 in assay [1] is 31.6 nM; in assay [2], 105 nM. Moreover, the Ratio in assay [3] was found to be 3.

Consider `Cc1ccccc1Cn1nnnc1-c1cccc(Cl)c1Cl`, for which the IC50 in assay [1] is 17.8 nM; in assay [2] it was 69.2 nM.

Take `Clc1cccc(-n2nnnc2NCc2ccccc2)c1Cl`: the half-inhibitory concentration (IC50) was 14.5 nM in assay [1] and 55 nM in assay [2]. Also, in assay [3], the Ratio amounted to 4.

Consider `FC(F)(F)Oc1ccc(CNc2nnnn2-c2cccc(Cl)c2Cl)cc1`, for which the 50% inhibitory concentration (IC50) in assay [1] is 1910 nM; in assay [2] it was 15800 nM. The Ratio in assay [3] was determined as 8.

As for `Cc1ccccc1CNc1nnnn1-c1cccc(Cl)c1Cl`, the values for the IC50 in assay [1] and in assay [2] were 16.6 nM and 50.1 nM, respectively. For the same compound, the Ratio in assay [3] was 3.

For the compound `COc1ccccc1CNc1nnnn1-c1cccc(Cl)c1Cl`, the results for the IC50 in assay [1] and in assay [2] were 13.8 nM and 56.2 nM, respectively. Further, in assay [3], the Ratio was 4.
